From ChEMBL document CHEMBL3877301 (J Med Chem, 2016)

Assays:
Adenosine receptor A1 = molecular target: T1, Adenosine receptor A1 (Homo sapiens, UniProt P30542); assay: Displacement of [3H]DPCPX from human adenosine A1 receptor expressed in CHO cell membranes measured after 90 mins by scintillation counting method
T1 sequence (P30542 whole entry): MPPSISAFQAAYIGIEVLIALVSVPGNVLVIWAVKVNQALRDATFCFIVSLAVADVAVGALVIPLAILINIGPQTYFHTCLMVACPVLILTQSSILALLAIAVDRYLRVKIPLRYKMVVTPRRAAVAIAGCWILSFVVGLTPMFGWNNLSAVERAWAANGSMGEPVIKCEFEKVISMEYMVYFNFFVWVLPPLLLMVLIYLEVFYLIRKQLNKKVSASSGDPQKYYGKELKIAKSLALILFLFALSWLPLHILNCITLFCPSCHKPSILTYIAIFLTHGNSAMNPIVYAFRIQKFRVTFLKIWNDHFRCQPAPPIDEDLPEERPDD
Summary of the method: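 Membranes came from CHO cells stably transfected with hA1 AR. Cells were scraped into ice-cold hypotonic buffer (5 mM Tris HCl, 1 mM EDTA, pH 7.4), homogenized, and spun at 40000g for 30 min at 4 °C. Membranes (50 μg protein/100 μL) were incubated with 1 nM [3H]-DPCPX and varied test concentrations at 25 °C for 90 min in 50 mM Tris HCl, pH 7.4.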

Adenosine receptor A3 = molecular target: T2, Adenosine receptor A3 (Homo sapiens, UniProt P0DMS8); assay: Displacement of [125I]AB-MECA from human adenosine A3 receptor expressed in CHO cell membranes measured after 120 mins by scintillation counting method
T2 sequence (P0DMS8 whole entry): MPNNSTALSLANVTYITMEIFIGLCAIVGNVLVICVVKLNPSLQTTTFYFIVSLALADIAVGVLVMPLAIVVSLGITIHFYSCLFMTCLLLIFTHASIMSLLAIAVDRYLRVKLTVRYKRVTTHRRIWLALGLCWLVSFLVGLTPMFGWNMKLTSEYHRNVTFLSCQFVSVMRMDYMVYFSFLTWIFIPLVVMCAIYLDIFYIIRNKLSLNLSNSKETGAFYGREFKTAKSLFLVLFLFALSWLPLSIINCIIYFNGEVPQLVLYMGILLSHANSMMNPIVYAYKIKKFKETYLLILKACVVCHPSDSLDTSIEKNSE

Adenosine receptor A2b = molecular target: T3, Adenosine receptor A2b (Homo sapiens, UniProt P29275); assay: Inverse agonist activity at human adenosine A2B receptor expressed in CHO cells assessed as inhibition of cAMP accumulation measured after 150 mins in presence of [3H]cAMP by scintillation counting method; type: functional, cell-based
T3 sequence (P29275 whole entry): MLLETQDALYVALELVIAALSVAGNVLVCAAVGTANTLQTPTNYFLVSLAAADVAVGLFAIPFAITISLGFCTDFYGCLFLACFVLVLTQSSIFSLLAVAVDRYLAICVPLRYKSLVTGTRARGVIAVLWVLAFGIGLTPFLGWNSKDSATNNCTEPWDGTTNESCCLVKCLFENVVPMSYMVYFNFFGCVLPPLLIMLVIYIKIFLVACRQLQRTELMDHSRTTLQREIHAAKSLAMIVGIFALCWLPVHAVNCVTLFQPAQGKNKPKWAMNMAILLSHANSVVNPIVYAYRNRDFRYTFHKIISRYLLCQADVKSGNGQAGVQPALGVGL

Adenosine receptor A2a [1] = molecular target: T4, Adenosine receptor A2a (Homo sapiens, UniProt P29274); assay: biochemical
[2] = molecular target: T5, Adenosine receptor A1 (Homo sapiens) (UniProt P30542); assay: Inverse agonist activity at human adenosine A1 receptor expressed in CHO cells assessed as inhibition of cAMP accumulation at 10 uM measured after 150 mins in presence of [3H]cAMP by scintillation counting method relative to control; type: functional, cell-based
T5 sequence (whole entry): T1 sequence (P30542 whole entry)
Summary of the method: (§1)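 Transfected CHO cells (hA1, hA2B or hA3) were grown adherently in DMEM/F12 with 10% fetal calf serum, penicillin, streptomycin, 2 mM L-glutamine and 0.2 mg/mL G418 at 37 °C in 5% CO2. Test compounds were applied at 10 μM. cAMP is reported as percent of basal level (100%), given as mean ± SEM.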

[3] = molecular target: T6, Adenosine receptor A3 (Homo sapiens) (UniProt P0DMS8); assay: Inverse agonist activity at human adenosine A3 receptor expressed in CHO cells assessed as inhibition of cAMP accumulation at 10 uM measured after 150 mins in presence of [3H]cAMP by scintillation counting method relative to control; type: functional, cell-based; summary of the method: as §1
T6 sequence (whole entry): T2 sequence (P0DMS8 whole entry)

[4] = molecular target: T7, Adenosine receptor A2b (Homo sapiens) (UniProt P29275); assay: Inverse agonist activity at human adenosine A2B receptor expressed in CHO cells assessed as inhibition of cAMP accumulation at 10 uM measured after 150 mins in presence of [3H]cAMP by scintillation counting method relative to control; type: functional, cell-based; summary of the method: as §1
T7 sequence (whole entry): T3 sequence (P29275 whole entry)

Mus musculus [5] = species on record: Mus musculus; assay: Analgesic activity in CD-1 mouse assessed as reduction in acetic acid-induced abdominal constrictions preincubated for 15 mins followed by acetic acid challenge measured for 30 mins by writhing test; type: functional; conditions: for inhibition: Abdomen
Summary of the method: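 Mice received acetic acid ip to induce abdominal constrictions; vehicle-treated mice served as controls. Test agents were given over a dose range. ED50 (mg/kg) was derived from the dose–response curve, and dose dependence was analysed by one-way ANOVA.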

Mus musculus [6] = species on record: Mus musculus; assay: Antinociceptive activity in CD-1 mouse assessed as increase in latency in response to heat stimulus measured for 15 mins by hot water tail immersion test; type: functional; conditions: CD-1, 0.25 h
Summary of the method: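 Test agents were given to mice over a dose range before hot water tail immersion. ED50 (mg/kg) was derived from the dose–response curve, and the minimum effective dose was also noted.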

Adenosine receptor A2a [7] = molecular target: T4, Adenosine receptor A2a; conditions: CHO
Adenosine receptor A2a [8] = molecular target: T4, Adenosine receptor A2a; assay: Inverse agonist activity at human adenosine A2A receptor expressed in CHO cells assessed as inhibition of cAMP accumulation measured after 150 mins in presence of [3H]cAMP by scintillation counting method; type: functional, cell-based
Adenosine receptor A2a [9] = molecular target: T4, Adenosine receptor A2a; assay: Antagonist activity against human adenosine A2A receptor expressed in CHO cells assessed as inhibition of CGS21680-stimulated cAMP accumulation measured after 150 mins in presence of [3H]cAMP by scintillation counting method; type: functional, cell-based

T4 sequence (P29274 whole entry): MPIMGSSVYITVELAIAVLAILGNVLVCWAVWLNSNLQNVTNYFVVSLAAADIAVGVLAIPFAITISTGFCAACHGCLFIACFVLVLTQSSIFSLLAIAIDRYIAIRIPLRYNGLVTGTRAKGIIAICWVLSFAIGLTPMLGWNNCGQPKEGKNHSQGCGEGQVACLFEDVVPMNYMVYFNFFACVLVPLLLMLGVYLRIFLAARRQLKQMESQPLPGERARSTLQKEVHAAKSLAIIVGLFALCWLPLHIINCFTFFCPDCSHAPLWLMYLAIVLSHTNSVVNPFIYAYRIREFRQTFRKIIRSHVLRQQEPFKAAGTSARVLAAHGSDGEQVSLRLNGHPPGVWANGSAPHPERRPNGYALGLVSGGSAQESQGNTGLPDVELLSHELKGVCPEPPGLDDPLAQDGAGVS

With `COc1cccc(CCNc2nc(N)c3nc(-c4ccco4)sc3n2)c1` the Ki (Adenosine receptor A1) was 0.92 nM, the Ki (Adenosine receptor A3) was 287 nM and the IC50 (Adenosine receptor A2b) was 47 nM. The Ki (Adenosine receptor A2a [1]) was 17 nM.
Work on `Nc1nc(NCCCc2ccccc2)nc2sc(-c3ccco3)nc12` yielded a Ki (Adenosine receptor A1) of 49 nM, a Ki (Adenosine receptor A3) of 1140 nM and an IC50 (Adenosine receptor A2b) of 1770 nM. It also gave a Ki (Adenosine receptor A2a [1]) of 58 nM.
For `COc1cccc(CNc2nc(N)c3nc(-c4ccco4)sc3n2)c1`, the inhibition [2] was 104%, the inhibition [3] was 106% and the inhibition [4] was 99%. For the same molecule, the inhibition (Mus musculus [5]) was “Dose-dependent effect”, the ED50 (Mus musculus [5]; CD-1, Abdomen) was 0.158 mg/kg and the ED50 (Mus musculus [6]) was 0.926 mg/kg. It also gave a KiH (Adenosine receptor A2a [7]) of 6.71 nM.
Molecule `Nc1nc(NCCc2cccc(O)c2)nc2sc(-c3ccco3)nc12` has a Ki (Adenosine receptor A1) of 0.23 nM, a Ki (Adenosine receptor A3) of 76 nM and an IC50 (Adenosine receptor A2b) of 25 nM. For the same molecule, the Ki (Adenosine receptor A2a [1]) was 16 nM.
`Nc1nc(NCc2ccccc2)nc2sc(-c3ccco3)nc12` gave a Ki (Adenosine receptor A1) of 45 nM, a Ki (Adenosine receptor A3) of 37 nM and an IC50 (Adenosine receptor A2b) of 32 nM. For the same molecule, the IC50 (Adenosine receptor A2a [8]) was 29 nM, the IC50 (Adenosine receptor A2a [9]) was 18 nM and the inhibition [2] was 101%. The inhibition [3] was 102%, the inhibition [4] was 95% and the Ki (Adenosine receptor A2a [1]) was 22 nM.
Molecule `Nc1nc(NCc2cccc(O)c2)nc2sc(-c3ccco3)nc12` has an inhibition [2] of 96%, an inhibition [3] of 98% and an inhibition [4] of 95%.
`Nc1nc(Nc2ccccc2)nc2sc(-c3ccco3)nc12` gave a Ki (Adenosine receptor A1) of 645 nM, a Ki (Adenosine receptor A3) of 321 nM and an IC50 (Adenosine receptor A2b) of 632 nM. For the same molecule, the Ki (Adenosine receptor A2a [1]) was 782 nM.
`COc1ccc(CCNc2nc(N)c3nc(-c4ccco4)sc3n2)cc1OC` was tested, and the Ki (Adenosine receptor A1) was 221 nM, the Ki (Adenosine receptor A3) was 824 nM and the IC50 (Adenosine receptor A2b) was 95 nM. It also gave a Ki (Adenosine receptor A2a [1]) of 91 nM.
`COc1ccc(CNc2nc(N)c3nc(-c4ccco4)sc3n2)cc1` showed an inhibition [2] of 100%, an inhibition [3] of 104% and an inhibition [4] of 97%.
With `CN1CC[C@]23c4c5ccc(O)c4O[C@H]2[C@@H](O)C=C[C@H]3[C@H]1C5` [MORPHINE] the inhibition (Mus musculus [5]) was “Dose-dependent effect” and the ED50 (Mus musculus [6]) was 1.14 mg/kg.
With `Nc1nc(NCCc2ccc(O)c(O)c2)nc2sc(-c3ccco3)nc12` the Ki (Adenosine receptor A1) was 39 nM, the Ki (Adenosine receptor A3) was 546 nM and the IC50 (Adenosine receptor A2b) was 18 nM. It also gave a Ki (Adenosine receptor A2a [1]) of 40 nM.
`COc1ccccc1CNc1nc(N)c2nc(-c3ccco3)sc2n1` gave an inhibition [2] of 106%, an inhibition [3] of 91% and an inhibition [4] of 94%. The inhibition (Mus musculus [5]) was “Dose-dependent effect”, the minimal effective dose (Mus musculus [6]; read-out: MED) was 0.01 mg/kg and the KiH (Adenosine receptor A2a [7]) was 5.23 nM.
In the case of `Nc1nc(NCCc2ccccc2)nc2sc(-c3ccco3)nc12`, the Ki (Adenosine receptor A1) is reported as 24 nM, the Ki (Adenosine receptor A3) is reported as 217 nM and the IC50 (Adenosine receptor A2b) is reported as 389 nM. It also gave an IC50 (Adenosine receptor A2a [8]) of 35 nM, an IC50 (Adenosine receptor A2a [9]) of 16 nM and an inhibition [2] of 105%. The inhibition [3] was 94%, the inhibition [4] was 102% and the Ki (Adenosine receptor A2a [1]) was 30 nM.
With `Nc1nc(NCCc2ccc(O)cc2)nc2nc(-c3ccco3)nn12` [ZM-241385] the inhibition [2] was 103%, the inhibition [3] was 101% and the inhibition [4] was 109%. For the same molecule, the inhibition (Mus musculus [5]) was “Dose-dependent effect” and the ED50 (Mus musculus [6]) was greater than 10 mg/kg.
`COc1ccc(CCNc2nc(N)c3nc(-c4ccco4)sc3n2)cc1` gave a Ki (Adenosine receptor A1) of 61 nM, a Ki (Adenosine receptor A3) of 2650 nM and an IC50 (Adenosine receptor A2b) of 553 nM. For the same molecule, the IC50 (Adenosine receptor A2a [8]) was 42 nM, the IC50 (Adenosine receptor A2a [9]) was 31 nM and the inhibition [2] was 93%. For the same molecule, the inhibition [3] was 105%, the inhibition [4] was 103% and the Ki (Adenosine receptor A2a [1]) was 32 nM.
`Nc1nc(NCCc2ccc(O)cc2)nc2sc(-c3ccco3)nc12` was tested, and the Ki (Adenosine receptor A1) was 37 nM, the Ki (Adenosine receptor A3) was 1880 nM and the IC50 (Adenosine receptor A2b) was 482 nM. The IC50 (Adenosine receptor A2a [8]) was 25 nM, the IC50 (Adenosine receptor A2a [9]) was 21 nM and the inhibition [2] was 102%. It also gave an inhibition [3] of 101%, an inhibition [4] of 92% and a Ki (Adenosine receptor A2a [1]) of 18 nM.
